A selection: hits, their analogues and other compounds. The true share with any hit is near 11%.
Diaphorase act: activates diaphorase or chemically reduces, flagging diaphorase assay artifacts; activation factor at 20 µM; AID 1229; 0.005% of 190,000 active; Diaphorase/resazurin coupled assay, resorufin fluorescence, 16 min; hits give high values; 1 = vehicle wells, 0 = NADH-free wells;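 active = diaphorase activity raised at least twofold by the compound at 20 µM; inactive = activation factor below 2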
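Material: Clostridium kluyveri diaphorase, purified enzyme; Quantity: enzyme 0.07 U/mL final; Medium: HEPES pH 7.4 buffer with MgCl2 and Tween 20; Dosing: single compound dose of 20 µM, 1% DMSO final; Schedule: 16 min reaction at room temperature; Measured by: red resorufin fluorescence at 544/590 nm excitation/emission.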
G6PDH counter: counter-screen for G6PDH assay hits: L. mesenteroides G6PDH inhibition; 0.12% of 200,000 active; AID 1020; inhibition, % at 5 µM; Purified L. mesenteroides G6PDH, diaphorase/resazurin coupled fluorescence, 45 min
Diaph inh CS: counter-screen for diaphorase-based assays: diaphorase inhibitors and chemical oxidizers | inhibition, % at 20 µM | 0.69% of 190,000 active | diaphorase resazurin-to-resorufin fluorescence, NADH, 16 min; bacterial (C. kluyveri) enzyme, not human | AID 1217;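 active = primary screen inhibition at 20 µM above a set limit, cut at about 50% in these data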;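 also: plate controls were DMSO with full reaction for no effect and wells lacking NADH for full effect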
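Detection: fluorescence of resorufin formed from resazurin, Ex 544/Em 590 nm; test system: Clostridium kluyveri diaphorase enzyme; amount: 0.14 U/mL diaphorase, enzyme working solution; times: 16-min room-temperature incubation before reading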
L major viab: reduces viability of Leishmania major promastigotes; resazurin fluorescence viability; inhibition, % at 10 µM; 9% of 200,000 active; AID 1063;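 also: promastigotes grown with compound for 44 hours at 28 °C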
WT yeast gro inh: growth inhibition of WT yeast, mitochondrial fusion screen; inhibition, % at 10 µM; mitochondrial fusion phenotypic screen, WT strain; AID 1362; 2.1% of 190,000 active; in the data active = inhibition above about 58%; tested in S. cerevisiae
* marks the source's active call; other numbers are inactive results. Rule as the data show it, unless noted: active = inhibition above about 50%; inactive = the rest.

Results for COc1ccccc1NC(=O)CSc1nc2n[nH]c(C)c2c(=N)n1-c1ccccc1Cl ?
Diaphorase act: 0.9; G6PDH counter: 0; Diaph inh CS: 14; L major viab: 65*; WT yeast gro inh: 32

Results for COc1cc(/C=C/C(=O)c2c(O)ccc3c(C)cc(=O)oc23)ccc1O ?
Diaphorase act: 0.7; G6PDH counter: -1; Diaph inh CS: 26; L major viab: 99*; WT yeast gro inh: 21

Results for COc1ccc(OC)c(C2Nc3c(Cl)ccc(C(=O)O)c3C3C=CCC32)c1 (centres undefined) ?
Diaphorase act: 0.8; G6PDH counter: 3; Diaph inh CS: 24; L major viab: -6; WT yeast gro inh: -8

What do the screens show for `CCOc1ccccc1NC(=S)N1CCC(NC(=O)NC23CC4CC(CC(C4)C2)C3)CC1`?
Diaphorase act: 0.8; G6PDH counter: 7; Diaph inh CS: 20; L major viab: 60*; WT yeast gro inh: -18

How did COCCNC(=O)c1c(NC(=O)c2nc(SC)ncc2Cl)sc2c1CCCC2 do in these assays?
Diaphorase act: 0.9; G6PDH counter: -77; Diaph inh CS: 5; L major viab: -1; WT yeast gro inh: 5

How did CCOC(=O)C1CCCN(C(=O)CS(=O)(=O)Cc2ccccc2)C1 (centres undefined) do in these assays?
Diaphorase act: 0.9; G6PDH counter: -2; Diaph inh CS: 13; L major viab: -2; WT yeast gro inh: 60*

Results for Cn1ccc(=S)c2ccccc21 ?
Diaphorase act: 0.8; G6PDH counter: 6; Diaph inh CS: 16; L major viab: 88*; WT yeast gro inh: -2

What do the screens show for `CCCC(=O)Nc1nc(C)c(-c2csc(Nc3ccc(Cl)cc3)n2)s1`?
Diaphorase act: 0.9; G6PDH counter: 7; Diaph inh CS: 9; L major viab: 24; WT yeast gro inh: 50

How did COc1ccc2c3c(c(=O)oc2c1OCC(=O)O)CCCC3 do in these assays?
Diaphorase act: 1; G6PDH counter: 6; Diaph inh CS: 5; L major viab: 61*; WT yeast gro inh: 13

Results for S=C1NC2(CCCCC2)NN1c1ccccc1 ?
Diaphorase act: 1; G6PDH counter: 6; Diaph inh CS: -5; L major viab: 81*; WT yeast gro inh: 44

What do the screens show for `COc1ccc(/C=C2\Sc3ccc(C(=O)N4CCc5ccccc5C4)cc3N(C)C2=O)cc1`?
Diaphorase act: 0.7; G6PDH counter: -54; Diaph inh CS: 33; L major viab: -4; WT yeast gro inh: 10

Results for COc1ccc(N2CCN(C(=O)c3ccc(CSc4ccccc4)cc3)CC2)cc1 ?
Diaphorase act: 0.8; G6PDH counter: 18; Diaph inh CS: 22; L major viab: -6; WT yeast gro inh: 3

What do the screens show for `COc1ccc(CC(=O)OCC(=O)Nc2c(C)n(C)n(-c3ccccc3)c2=O)cc1`?
Diaphorase act: 1.2; G6PDH counter: 12; Diaph inh CS: -22; L major viab: 26; WT yeast gro inh: 11

How did COc1ccc(NC(=O)c2cc(S(=O)(=O)N(Cc3ccccc3)c3ccccc3)ccc2Cl)cn1 do in these assays?
Diaphorase act: 0.8; G6PDH counter: 6; Diaph inh CS: 21; L major viab: 94*; WT yeast gro inh: 22

Results for Cc1c(S(=O)(=O)N2CCN(C(c3ccccc3)c3ccccc3)CC2)c(=O)n(C)c(=O)n1C ?
Diaphorase act: 0.8; G6PDH counter: 23; Diaph inh CS: 17; L major viab: -3; WT yeast gro inh: 1

Results for O=C(CC1CCCCC1)NCCCN1CCOCC1 ?
Diaphorase act: 1.1; G6PDH counter: 6; Diaph inh CS: -6; L major viab: 37; WT yeast gro inh: 15

Results for O=c1c(S(=O)(=O)c2ccc(Cl)cc2)cn(Cc2ccccc2)c2ccc(F)cc12 ?
Diaphorase act: 0.8; G6PDH counter: 2; Diaph inh CS: 20; L major viab: 91*; WT yeast gro inh: -6

What do the screens show for `COc1cc(CC(=O)Nc2ccc3c(c2)CCC3)cc(OC)c1OC`?
Diaphorase act: 0.9; G6PDH counter: 3; Diaph inh CS: 13; L major viab: 89*; WT yeast gro inh: -11

Results for COc1cccc(NC(=S)N(CCc2c(C)[nH]c3ccccc23)Cc2cccs2)c1 ?
Diaphorase act: 0.9; G6PDH counter: 14; Diaph inh CS: 14; L major viab: 25; WT yeast gro inh: 34

What do the screens show for `O=C(CN1CCC(NC(=O)c2ccco2)CC1)Nc1cccc2ccccc12`?
Diaphorase act: 1; G6PDH counter: 6; Diaph inh CS: 2; L major viab: -6; WT yeast gro inh: 4

Results for O=C(CCC(=O)OCC(=O)c1ccc([N+](=O)[O-])cc1)NC1CCCCC1 ?
Diaphorase act: 1; G6PDH counter: -3; Diaph inh CS: -1; L major viab: 77*; WT yeast gro inh: -16

How did Cc1ccccc1NC(=O)COC(=O)c1c[nH]c(=O)[nH]c1=O do in these assays?
Diaphorase act: 1; G6PDH counter: 4; Diaph inh CS: 1; L major viab: -2; WT yeast gro inh: 10

How did COC(=O)[C@@]1(Cc2ccc(F)cc2)[C@H]2c3cc(C(=O)N4CCCC4)n(CCO)c3C[C@H]2CN1C(=O)c1ccccc1 do in these assays?
Diaphorase act: 0.9; G6PDH counter: 4; Diaph inh CS: 11; L major viab: 11; WT yeast gro inh: 4

Results for CC(=O)c1ccc(OCC(C)C)c(CN2CCCCC2)c1 ?
Diaphorase act: 1; G6PDH counter: 3; Diaph inh CS: 2; L major viab: 86*; WT yeast gro inh: -14

How did CC/C(=N/Nc1cccc(C)c1)c1cnnc(SC)n1 do in these assays?
Diaphorase act: 0.9; G6PDH counter: -4; Diaph inh CS: 9; L major viab: 26; WT yeast gro inh: 2

Results for NS(=O)(=O)c1ccc(N/N=C/c2ccccc2Br)cc1 ?
Diaphorase act: 0.9; G6PDH counter: -3; Diaph inh CS: 13; L major viab: -4; WT yeast gro inh: -12

Results for N#Cc1c(NCCCO)nc(-c2ccccc2)c2c1CCCC2 ?
Diaphorase act: 0.6; G6PDH counter: 3; Diaph inh CS: 39; L major viab: 2; WT yeast gro inh: 10

How did CCc1c(C)sc(NC(=O)CC#N)c1C#N do in these assays?
Diaphorase act: 0.7; G6PDH counter: 14; Diaph inh CS: 32; L major viab: 66*; WT yeast gro inh: -29

How did Cc1ccccc1NC(=O)C(=O)NCc1ccccn1 do in these assays?
Diaphorase act: 0.9; G6PDH counter: -18; Diaph inh CS: 9; L major viab: -1; WT yeast gro inh: -3

How did Cc1cccnc1NC(=S)Nc1ccc(Br)cc1Cl do in these assays?
Diaphorase act: 1; G6PDH counter: 7; Diaph inh CS: -1; L major viab: 0; WT yeast gro inh: 28

How did COc1ccc(OC)c(C(c2nnnn2C2CCCC2)N2CCN(c3ccccc3)CC2)c1 (centres undefined) do in these assays?
Diaphorase act: 0.9; G6PDH counter: 6; Diaph inh CS: 12; L major viab: 97*; WT yeast gro inh: -3

Assay outcomes from PubChem BioAssay.
